Measured values from ChEMBL document CHEMBL1141078, “Discovery of potent, nonsystemic apical sodium-codependent bile acid transporter inhibitors (Part 1)” (J Med Chem, 2005).

Assays:
[1] = target: T1, Ileal sodium/bile acid cotransporter (Homo sapiens, UniProt Q12908); test: In vitro inhibition of ASBT mediated uptake of [14C]taurocholate (5 uM) in Baby hamster cells expressing human IBAT; assay type: cell-based
T1 sequence (Q12908 whole entry): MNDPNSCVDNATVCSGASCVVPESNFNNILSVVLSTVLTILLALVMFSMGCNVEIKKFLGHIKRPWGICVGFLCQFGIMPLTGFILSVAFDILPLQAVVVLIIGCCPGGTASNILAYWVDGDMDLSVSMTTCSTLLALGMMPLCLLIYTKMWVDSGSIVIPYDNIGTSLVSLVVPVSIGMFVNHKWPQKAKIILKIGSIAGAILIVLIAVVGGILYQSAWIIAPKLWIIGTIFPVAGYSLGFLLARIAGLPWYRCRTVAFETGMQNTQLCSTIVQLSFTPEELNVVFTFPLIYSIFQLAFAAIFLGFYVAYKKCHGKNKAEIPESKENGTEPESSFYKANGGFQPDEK
Summary of the method: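 BHK cells stably transfected with human IBAT cDNA (H14) were seeded 24–72 h before assay at cell densities adjusted to that interval. Cells were washed, then incubated for 2 h at 37 °C in DMEM (4.5 g/L glucose, 0.2% fatty-acid-free BSA) with test compound and [14C]taurocholate. Wells were washed with cold PBS containing BSA and then with PBS alone. Cell-associated radioactivity was measured by scintillation counting, and IC50 values were derived.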

[2] = target: T1, Ileal sodium/bile acid cotransporter; test: Effect on serum total cholesterol in cholesterol-fed hamster; control is at 135; assay type: functional
[3] = target: T1, Ileal sodium/bile acid cotransporter; test: Effect on 24 hr fecal weight in cholesterol-fed hamster; control is at 2.1; assay type: functional, Feces
[4] = target: T1, Ileal sodium/bile acid cotransporter; test: Effect on fecal bile acid in cholesterol-fed hamster; control is at 8.0; assay type: functional, Feces
[5] = target: T1, Ileal sodium/bile acid cotransporter; test: Effect on serum total cholesterol in cholesterol-fed hamster; control is at 143; assay type: functional
[6] = target: T1, Ileal sodium/bile acid cotransporter; test: Effect on fecal bile acids in cholesterol-fed hamster; control is at 6.2; assay type: functional, Feces
[7] = target: T1, Ileal sodium/bile acid cotransporter; test: Effect on 24 hr fecal weight in cholesterol-fed hamster; control is at 2.3; assay type: functional, Feces
[8] = target: T1, Ileal sodium/bile acid cotransporter; test: Effect on serum total cholesterol in cholesterol-fed hamster; control is at 129; assay type: functional
[9] = target: T1, Ileal sodium/bile acid cotransporter; test: Effect on fecal bile acid in cholesterol-fed hamster; control is at 6.1; assay type: functional, Feces
[10] = target: T1, Ileal sodium/bile acid cotransporter; test: Effect on 24 hr fecal weight in cholesterol-fed hamster; control is at 1.7; assay type: functional, Feces
[11] = target: T1, Ileal sodium/bile acid cotransporter; test: Effect on fecal bile acid in cholesterol-fed hamster; control is at 8.7; assay type: functional, Feces
[12] = target: T1, Ileal sodium/bile acid cotransporter; test: Effect on 24 hr fecal weight in cholesterol-fed hamster; control is at 3.5; assay type: functional, Feces
[13] = target: T1, Ileal sodium/bile acid cotransporter; test: Effect on serum total cholesterol in cholesterol-fed hamster; control is at 195; assay type: functional

CCCCC1(CCCC)CS(=O)(=O)c2ccc(N(C)C)cc2[C@@H](c2ccc(OC)cc2)[C@H]1O
IC50 [1]: 7 nM

CCCCC1(CCCC)CS(=O)(=O)c2c(cccc2N(C)C)[C@@H](c2ccc(F)cc2)[C@H]1O
IC50 [1]: 180 nM

CCCCC1(CCCC)CS(=O)(=O)c2ccc([N+](C)(C)C)cc2[C@@H](c2ccccc2)[C@H]1O
IC50 [1]: 210 nM

CCCCC1(CCCC)CS(=O)(=O)c2ccc(OC)cc2[C@@H](c2ccc(F)cc2)[C@H]1O
IC50 [1]: 50 nM

CCCCC1(CCCC)CS(=O)(=O)c2ccc(N(C)C)cc2[C@@H](c2ccc(F)cc2)[C@H]1O
IC50 [1]: 10 nM

C=CCCCCCCCCOc1ccc2c(c1)S(=O)(=O)C[C@@](CC)(CCCC)[C@H](O)[C@@H]2c1ccccc1
IC50 [1]: 16000 nM

CCCC[C@]1(CC)CS(=O)(=O)c2ccc(NO)cc2[C@@H](c2ccccc2)[C@H]1O
IC50 [1]: 260 nM

CCCC[C@]1(CC)CS(=O)(=O)c2ccc(SC)cc2[C@@H](c2ccc(F)cc2)[C@H]1O
IC50 [1]: 19 nM

CC1(C)CS(=O)(=O)c2ccc(N)cc2[C@@H](c2ccccc2)[C@H]1O
IC50 [1]: > 50000 nM

CCCC[C@]1(CC)CS(=O)(=O)c2ccc(-c3ccccc3)cc2[C@@H](c2cccc(OC)c2)[C@H]1O
IC50 [1]: 180 nM

CCCCC1(CCCC)CS(=O)(=O)c2ccc(Br)cc2[C@@H](c2ccccc2Br)[C@H]1O
IC50 [1]: 550 nM

CCCCC1(CCCC)CS(=O)(=O)c2ccc(N(C)C)cc2[C@@H](c2ccccc2)[C@H]1O
IC50 [1]: 13 nM

CCCC[C@]1(CC)CS(=O)(=O)c2ccc(Br)cc2[C@@H](c2cccc(OC)c2)[C@H]1O
IC50 [1]: 70 nM

CCCCCC1(CCCCC)CS(=O)(=O)c2ccc(C)cc2[C@@H](c2ccc(F)cc2)[C@H]1O
IC50 [1]: 318 nM

CCCCC1(CCCC)CS(=O)(=O)c2c(F)cccc2[C@@H](c2ccc(F)cc2)[C@H]1O
IC50 [1]: 180 nM

CCCC[C@]1(CC)CS(=O)(=O)c2ccc(N(C)C)cc2[C@@H](c2ccccc2)[C@H]1O
Total cholesterol [2]: 97 mg/dL
Fecal weight [3]: 2.1 g
IC50 [1]: 5 nM
FBA [4]: 13.7 ((mmol/day)/100g)

CCCC[C@]1(CC)CS(=O)(=O)c2ccc(NS(C)(=O)=O)cc2[C@@H](c2ccccc2)[C@H]1O
IC50 [1]: 600 nM

CCCC[C@]1(CC)CS(=O)(=O)c2ccc(NC(C)=O)cc2[C@@H](c2ccccc2)[C@H]1O
IC50 [1]: 90 nM

CCCCC1(CCCC)CS(=O)(=O)c2cc(OC)ccc2[C@@H](c2ccccc2)[C@H]1O
IC50 [1]: 190 nM

CCCC[C@]1(CC)CS(=O)(=O)c2ccc(N(O)C(=O)OC(C)(C)C)cc2[C@@H](c2ccccc2)[C@H]1O
IC50 [1]: 2670 nM

CCCC[C@]1(CC)CS(=O)(=O)c2ccc(N3CCCC3)cc2[C@@H](c2ccc(F)cc2)[C@H]1O
IC50 [1]: 59 nM

CCCC[C@]1(CC)CS(=O)(=O)c2cc(OC)ccc2[C@@H](c2ccccc2)[C@H]1O
IC50 [1]: 120 nM
Total cholesterol [5]: 126 mg/dL
FBA [6]: 11.9 ((mmol/day)/100g)
Fecal weight [7]: 2.4 g

CCCC[C@]1(CC)CS(=O)(=O)c2ccc(C)cc2[C@@H](c2ccc(F)cc2)[C@H]1O
IC50 [1]: 21 nM

CCCC[C@]1(CC)CS(=O)(=O)c2ccc(NC(=O)OCc3ccccc3)cc2[C@@H](c2ccccc2)[C@H]1O
IC50 [1]: 400 nM

CCCC[C@]1(CC)CS(=O)(=O)c2ccc(N)cc2[C@@H](c2ccccc2)[C@H]1O
Total cholesterol [8]: 126 mg/dL
IC50 [1]: 68 nM
FBA [9]: 8.8 ((mmol/day)/100g)
Fecal weight [10]: 1.6 g

CCCCC1(CCCC)CS(=O)(=O)c2ccc(C)cc2[C@@H](c2ccc(F)cc2)[C@H]1O
IC50 [1]: 46 nM

CCCCC1(CCCC)CS(=O)(=O)c2c(OC)cc(N(C)C)cc2[C@@H](c2ccc(OC)cc2)[C@H]1O
IC50 [1]: 2 nM

CCCCCCNc1ccc2c(c1)[C@@H](c1ccccc1)[C@@H](O)[C@](CC)(CCCC)CS2(=O)=O
IC50 [1]: 1670 nM

CCCC[C@]1(CC)CS(=O)(=O)c2ccc(OC)cc2[C@@H](c2ccccc2)[C@H]1O
IC50 [1]: 55 nM

CCCCCC(=O)Nc1ccc2c(c1)[C@@H](c1ccccc1)[C@@H](O)[C@](CC)(CCCC)CS2(=O)=O
IC50 [1]: 300 nM

CCCCC1(CCCC)CS(=O)(=O)c2cc(N(C)C)ccc2[C@@H](c2ccccc2)[C@H]1O
IC50 [1]: 120 nM

CCCCC1(CCCC)CS(=O)(=O)c2ccc(N(C)C)cc2[C@@H](c2ccc(OCCOCCOCC[N+](CC)(CC)CC)cc2)[C@H]1O.[Br-]
FBA [11]: 16.2 ((mmol/day)/100g)
Fecal weight [12]: 3.9 g
IC50 [1]: 3 nM
Total cholesterol [13]: 141 mg/dL

CCCC[C@]1(CC)CS(=O)(=O)c2ccccc2[C@H](c2ccccc2)[C@H]1O (racemic)
Inhibition [1]: 37%

CCCC[C@]1(CC)CS(=O)(=O)c2ccccc2[C@@H](c2ccccc2)[C@@H]1O (racemic)
IC50 [1]: 4800 nM

CCCC[C@]1(CC)CS(=O)(=O)c2ccccc2[C@@H](c2ccccc2)[C@H]1O (racemic)
IC50 [1]: 280 nM
